Measurements published in ChEMBL document CHEMBL2057189, “Functional characterization of recombinant hyoscyamine 6β-hydroxylase from Atropa belladonna” (Bioorg Med Chem, 2012).
The source made the active and inactive calls. The rule behind the calls is not given here.

Legend:
Atropa belladonna [1] = experiment: Activity at Atropa belladonna recombinant hycosamine 6beta-hydroxylase expressed in Escherichia coli assessed as hydroxylated product formation at 0.2 mM after 1 hr by ESI-MS analysis
Method in brief: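 Ni-NTA-purified His-tagged AbH6H, E. coli-expressed. Analogue at 0.2 mM final replaced (−)-hyoscyamine in 50 mM Tris/HCl pH 7.6 with 0.4 mM FeSO4, 4 mM sodium ascorbate, 1 mM 2-oxoglutaric acid and 2 mg/mL catalase at 34 °C. The reaction was quenched with saturated Na2CO3 (pH ~9.5) and extracted with EtOAc. Conversion to products was checked by ESI-MS.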

Atropa belladonna [2] = experiment: Inhibition of Atropa belladonna recombinant hycosamine 6beta-hydroxylase expressed in Escherichia coli using hyoscyamine as substrate assessed as inhibition of hydroxylated product formation at 0.1 mM after 1 hr by HPLC analysis
Method in brief: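 Purified AbH6H was assayed in 50 mM Tris/HCl pH 7.6 with 0.4 mM FeSO4, 4 mM ascorbate, 1 mM 2-oxoglutarate, 2 mg/mL catalase and 0.2 mM (−)-hyoscyamine, plus 0.1 mM analogue, at 34 °C. After Na2CO3 quench and EtOAc extraction, 6β-hydroxyhyoscyamine was quantified by C18 HPLC (UV 210 nm, water/H3PO4–MeOH gradient). Inhibition was scored as reduced product formation.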

Atropa belladonna [3] = experiment: Activity at Atropa belladonna recombinant hycosamine 6beta-hydroxylase epoxidase activity expressed in Escherichia coli assessed as scopolamine formation at 0.2 mM after 1 hr by ESI-MS analysis
Method in brief: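 C-terminally His6-tagged A. belladonna H6H expressed in E. coli JM109 and Ni-NTA purified. Substrate (0.2 mM final) incubated at 34 °C in 50 mM Tris/HCl pH 7.6 with 0.4 mM FeSO4, 4 mM sodium ascorbate, 1 mM 2-oxoglutarate and 2 mg/mL catalase. Quenched with saturated Na2CO3 to pH ~9.5 and extracted with EtOAc. Products detected by ESI-MS.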

| SMILES | Activity (Atropa belladonna [1]) | inhibition (Atropa belladonna [2]) | Activity (Atropa belladonna [3]) |
| --- | --- | --- | --- |
| CN(C)c1ccc(CC(=O)O[C@H]2C[C@H]3CC[C@@H](C2)N3C)cc1 | Active | – | – |
| CN1CCC(OC(=O)Cc2ccccc2)CC1 | inactive | inactive | – |
| CN1[C@@H]2C=C[C@H]1C[C@@H](OC(=O)[C@H](CO)c1ccccc1)C2 | Active | – | Active |
| CN1C2CC[C@@H]1C[C@H](OC(=O)CCc1ccccc1)C2 (single isomer, unassigned) | inactive | inactive | – |
| CN1C2CC[C@@H]1C[C@H](OC(=O)c1ccccc1)C2 (single isomer, unassigned) | Active | – | – |
| C[N+]1(C)C2C[C@H](OC(=O)[C@H](CO)c3ccccc3)C[C@@H]1[C@H]1OC21 (single isomer, unassigned) | inactive | 7% | – |
| O=C(Cc1ccccc1)O[C@@H]1CC2CC[C@H](C1)O2 (single isomer, unassigned) | inactive | inactive | – |
